Data as given in ChEMBL document CHEMBL5321236, “Fluoro-labelled sp2-iminoglycolipids with immunomodulatory properties” (Eur J Med Chem, 2023).
Active and inactive are the calls of the source. The rule behind the calls is not given here.

Tests used:
SW1573 [1] = test: Growth inhibition of human SW1573 cells measured after 48 hrs by SRB colorimetric assay; format: functional
Procedure, shortened: (§1)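 NCI-based protocol with sulforhodamine B read-out. Seeded 2500 (A549, HBL-100, HeLa, SW1573), 5000 (T-47D, WiDr, SW1573/P-gp) or 7000 (BJ-hTERT) cells/well. Exposed 48 h to serial decimal dilutions, 0.001–100 μM, from 40 mM DMSO stock. GI50 by NCI formulas; mean of three or more experiments ± SD.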

WiDr = test: Growth inhibition of human WiDr cells measured after 48 hrs by SRB colorimetric assay; format: functional; procedure, shortened: as §1
hTERT-BJ = test: Growth inhibition of human hTERT-BJ cells measured after 48 hrs by SRB colorimetric assay; format: functional
Procedure, shortened: as §1, with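 “read-out. Cells grown in RPMI 1640 with 5% FBS and 1 mM glutamine at 37 °C, 5% CO₂.” for “read-out.”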

SW1573 [2] = test: Growth inhibition of human SW1573 cells overexpressing P-glycoprotein measured after 48 hrs in absence of verapamil by SRB colorimetric assay; format: functional
Procedure, shortened: as §1, with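 “read-out. Cells grown in RPMI 1640 with 5% FBS and 1 mM glutamine at 37 °C, 5% CO₂.” for “read-out.”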

[3] = Resistance factor, ratio of GI50 for growth inhibition of human SW1573 cells overexpressing P-glycoprotein measured after 48 hrs in absence of verapamil to GI50 for growth inhibition of human SW1573 cells measured after 48 hrs in absence of verapamil; format: functional
Procedure, shortened: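 Resistance factor: GI50 in P-gp-overexpressing SW1573 divided by GI50 in parental SW1573, each from 48 h SRB growth-inhibition assay without verapamil. Values are means of three or more independent experiments.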

HeLa [4] = test: Inhibition of colony formation in human HeLa cells assessed as reduction in number of colonies at GI50 concentration measured after 7 days by crystal violet staining based analysis; format: functional, cell-based; details: time 7.0 day
Procedure, shortened: (§2)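 HeLa and SW1573 seeded at 400 cells/well, dosed next day at GI50/3 and GI50 for the given line. Exposed seven days, fixed in methanol, stained with 0.5% w/v crystal violet. Colonies counted by automatic image segmentation.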

HeLa [5] = test: Inhibition of colony formation in human HeLa cells assessed as reduction in number of colonies at one third of GI50 concentration measured after 7 days by crystal violet staining based analysis; format: functional, cell-based; details: time 7.0 day; procedure, shortened: as §2
SW1573 [6] = test: Inhibition of colony formation in human SW1573 cells assessed as reduction in number of colonies at one third of GI50 concentration measured after 7 days by crystal violet staining based analysis; format: functional, cell-based; details: time 7.0 day; procedure, shortened: as §2
BV-2 = test: Antiinflammatory activity in mouse BV-2 cells assessed as reduction of LPS induced nitrites at 10 uM preincubated for 3 hrs followed by LPS stimulation and measured after 24 hrs by Griess method; format: functional, cell-based; details: time 27.0 hrs
Procedure, shortened: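 Bv.2 microglia at 70% confluence, pre-treated 3 h at 10 μM in serum-free medium, then LPS 200 ng/mL for 24 h. Nitrite in the medium measured by Griess (1% sulphanilamide, 0.1% NEDA in acid), absorbance 548 nm, expressed as fold change over basal. n ≥ 4 independent experiments in triplicate, mean ± SEM.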

HeLa [7] = test: Induction of morphological changes in human HeLa cells assessed as increase in average dry mass density at 20 uM measured after 15 hrs by imaging based analysis; format: functional, cell-based
Procedure, shortened: (§3)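 HeLa and SW1573 seeded at 100,000 cells/dish. After 24 h, medium switched to phenol-red-free RPMI 1640 and 20 μM added. Label-free holotomographic 3D live imaging of a 236 × 236 μm field, 10–20 cells initially, every 3 min for 15 h. Average dry mass density measured per cell at each cycle; morphology scored against untreated cells.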

SW1573 [8] = test: Induction of morphological changes in human SW1573 cells assessed as cell shrinkage at 20 uM measured after 5 hrs by microscopy based analysis; format: functional; procedure, shortened: as §3
HeLa [9] = test: Induction of morphological changes in human HeLa cells assessed as formation of apoptotic bodies at 20 uM measured after 5 hrs by microscopy based analysis; format: functional, cell-based; procedure, shortened: as §3
SW1573 [10] = test: Induction of apoptosis in human SW1573 cells assessed as membrane blebbing at 20 uM measured upto 15 hrs by microscopy based analysis; format: functional, cell-based; procedure, shortened: as §3
HeLa [11] = test: Induction of morphological changes in human HeLa cells assessed as membrane rupture at 20 uM measured after 12 hrs by imaging based analysis; format: functional, cell-based; procedure, shortened: as §3
HeLa [12] = test: Induction of morphological changes in human HeLa cells assessed as release of cellular content at 20 uM measured after 12 hrs by imaging based analysis; format: functional, cell-based; procedure, shortened: as §3
HeLa [13] = test: Induction of morphological changes in human HeLa cells assessed as signal transition to necrotic stage at 20 uM measured after 12 hrs by imaging based analysis; format: functional, cell-based; procedure, shortened: as §3
HeLa [14] = test: Induction of morphological changes in human HeLa cells assessed as production of filmy bubbles at 20 uM measured after 12 hrs by imaging based analysis; format: functional, cell-based; procedure, shortened: as §3

GI50 (SW1573 [1]): 9.1 µM
GI50 (SW1573 [2]): 5.3 µM
SMILES: CCCCCCCCCCCCS(=O)(=O)[C@@H]1[C@H](F)[C@@H](O)[C@H](O)[C@H]2COC(=O)N21
GI50 (WiDr): 20 µM
GI50 (hTERT-BJ): 32 µM
RatioGI50 [3]: 1.6
inhibition (HeLa [4]): Active
inhibition (HeLa [5]): Active
inhibition (SW1573 [6]): Active
Activity (BV-2): Active
Activity (HeLa [7]): Active
Activity (SW1573 [8]): Active
Activity (HeLa [9]): Active
Activity (SW1573 [10]): inactive
Activity (HeLa [11]): Active
Activity (HeLa [12]): Active
Activity (HeLa [13]): Active
Activity (HeLa [14]): Active
